Here are results for 19 compounds from ChEMBL document CHEMBL1268829, “Design, synthesis and activity of benzothiazole-based inhibitors of NO production in LPS-activated macrophages” (Bioorg Med Chem Lett, 2010).

Calls of active or inactive are those of the source. No cut-off for these calls is given here.

For assay [1], the system named is RAW264.7. Description: Inhibition of LPS-induced nitric oxide production in mouse RAW264.7 cells at 20 uM after 20 hrs by Griess method. To be noted: RAW264.7, 20 h. It is filed as functional. The gist of the method:
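Cells plated at 1 × 10⁵ cells/mL in 10% FBS-DMEM for 24 h, then given 1% FBS medium with compound at 20 μM plus LPS (1 μg/mL) for 20 h. Supernatant nitrite read by Griess reagent at 570 nm against a sodium nitrite standard. Percent inhibition relative to LPS control, n = 3.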
In general terms: The Griess reaction detects nitrite, a stable product of nitric oxide.

The subject of assay [2] is RAW264.7. The assay is described as follows: Inhibition of LPS-induced nitric oxide production in mouse RAW264.7 cells after 20 hrs by Griess method. It is filed as functional, cell-based. To be noted: RAW264.7, 20 h. A digest of the protocol:
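Cells plated at 1 × 10⁵ cells/mL in 10% FBS-DMEM for 24 h, then switched to 1% FBS medium. Incubated 20 h with LPS (1 μg/mL) with or without compound. Supernatant nitrite read with Griess reagent, 10 min at room temperature, absorbance 570 nm, against a sodium nitrite standard. IC₅₀ from dose–response curve.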

Assay [3] deals with RAW264.7. The assay is described as follows: Inhibition of LPS-induced iNOS expression in mouse RAW264.7 cells at 20 uM treated for 20 hrs during LPS activation by Western blot. It is filed as functional, cell-based. The gist of the method:
(§1)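 RAW 264.7 cells given compound (20 μM) during 20 h LPS (1 μg/mL) activation, then washed and lysed. 20 μg lysate protein run on 8% SDS-PAGE and blotted to PVDF. Probed for iNOS, COX-2 and actin, with ECL detection.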
In general terms: Immunoblotting shows a protein as a band on a membrane.

Assay [4] deals with RAW264.7. The assay is described as follows: Inhibition of LPS-induced COX2 expression in mouse RAW264.7 cells at 20 uM treated for 20 hrs during LPS activation by Western blot. It is filed as functional, cell-based. The gist of the method: as §1
The test system of assay [5] is RAW264.7. The assay is described as follows: Inhibition of LPS-induced iNOS mRNA expression in mouse RAW264.7 cells at 20 uM pretreated for 6 hrs before LPS challenge by RT-PCR. It is filed as functional, cell-based.
In assay [6] the test system is RAW264.7. Description: Inhibition of LPS-induced COX2 mRNA expression in mouse RAW264.7 cells at 20 uM pretreated for 6 hrs before LPS challenge by RT-PCR. It is filed as functional, cell-based.
Assay [7] has as its system RAW264.7. Description: Inhibition of LPS-induced iNOS mRNA expression in mouse RAW264.7 cells at 20 uM treated after LPS challenge by RT-PCR. It is filed as functional, cell-based. A digest of the protocol: (§2)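 Cells at 1.8 × 10⁶ per 60 mm dish stimulated 6 h with LPS (1 μg/mL) with or without compound (20 μM). Total RNA taken for RT-PCR of iNOS, COX-2 and β-actin: 25 cycles of 94 °C, 55 °C and 72 °C, 30 s each. Products resolved on 2% agarose.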

Assay [8] deals with RAW264.7. Description: Inhibition of LPS-induced COX2 mRNA expression in mouse RAW264.7 cells at 20 uM treated after LPS challenge by RT-PCR. It is filed as functional, cell-based. A digest of the protocol: as §2
For assay [9], the system named is RAW264.7. Description: Inhibition of I-kappaB-alpha degradation in LPS-induced mouse RAW264.7 cells at 20 uM pretreated for 30 mins before LPS challenge for 30 mins by Western blotting. It is filed as cell-based. The gist of the method: (§3)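 Cells pretreated 30 min with compound at 20 μM, then LPS (1 μg/mL) for 30 min. Cytoplasmic IκB-α and nuclear p65 measured by Western blot. Levels normalized to PARP.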

The test system of assay [10] is RAW264.7. Description: Inhibition of sNFkappaB nuclear translocation in LPS-induced mouse RAW264.7 cells at 20 uM pretreated for 30 mins before LPS challenge for 30 mins by Western blotting. It is filed as cell-based. The gist of the method: as §3

In turn, `COc1ccc2[nH]cc(CC(=O)Nc3cccc(COc4cccc5scnc45)c3)c2c1` showed an inhibition at 20 µM with RAW264.7 [1] of 75.9%. This compound had an IC50 with RAW264.7 [2] of 4.2 µM. Also, the inhibition entry in the assay with RAW264.7 [3], in the assay with RAW264.7 [4], in the assay on RAW264.7 [5], in the assay with RAW264.7 [6], in the assay with RAW264.7 [9] and in the assay with RAW264.7 [10] was “Active” throughout. The inhibition entry with RAW264.7 [7] and with RAW264.7 [8] was “inactive” throughout.
For the compound `O=C(Cc1ccc2c(c1)OCO2)Nc1cccc(COc2cccc3scnc23)c1`, the inhibition at 20 µM with RAW264.7 [1] was determined as 58.9%. The compound also had a half-maximal inhibitory concentration (IC50) in the assay on RAW264.7 [2] of 23.6 µM.
In the assay with RAW264.7 [1], `CS(=O)(=O)Nc1ccccc1COc1cccc2scnc12` yielded an inhibition at 20 µM of 0.4%.
Still for that read-out and setting: to `Nc1cccc(COc2cccc3scnc23)c1` belongs 32.9%.
On the same count and under the same terms, to `CC(=O)Nc1ccccc1COc1cccc2scnc12` belongs 3.7%.
Still for that read-out and setting: to `Cc1ccc(COc2cccc3sc(N)nc23)cc1` belongs 14.4%.
`c1ccc(CNc2ccccc2COc2cccc3scnc23)cc1`: the inhibition at 20 µM in the assay on RAW264.7 [1] is 55.8%. In the assay with RAW264.7 [2], this compound returned an IC50 of 17.2 µM. The inhibition result in the assay on RAW264.7 [3], in the assay with RAW264.7 [4], with RAW264.7 [5], in the assay on RAW264.7 [6], in the assay on RAW264.7 [9] and with RAW264.7 [10] was “Active” in each case. Besides, the inhibition entry in the assay with RAW264.7 [7] and in the assay with RAW264.7 [8] was “inactive” in each case.
`Oc1cccc2scnc12` registered an inhibition at 20 µM with RAW264.7 [1] of 8.6%.
Turning to `c1ccc(COc2cccc3scnc23)cc1`, in the assay with RAW264.7 [1], at 20 µM the inhibition was 12.3%.
Same read-out and setting: to `Nc1nc2c(O)cccc2s1` belongs 11.4%; to `COc1ccc2[nH]cc(CC(=O)Nc3ccccc3COc3cccc4scnc34)c2c1`, 36.4%.
Take `O=C(Cc1ccc2c(c1)OCO2)Nc1ccccc1COc1cccc2scnc12`: in the assay with RAW264.7 [1], the inhibition at 20 µM is 32.5%. In the assay with RAW264.7 [2], this compound returned an IC50 of 72.3 µM.
For the compound `COc1cccc2scnc12`, 20 µM produced 18.6% inhibition in the assay on RAW264.7 [1].
The same measure, in the same setting: to `Cc1ccc(COc2cccc3scnc23)cc1` belongs 10.4%.
As to `COc1ccc(CCC(=O)Nc2ccccc2COc2cccc3scnc23)cc1OC`, in the assay on RAW264.7 [1], 20 µM produced 11.6% inhibition.
As for `COc1ccc(/C=C/C(=O)N(Cc2ccccc2)c2ccccc2COc2cccc3scnc23)cc1OC`, in the assay with RAW264.7 [1], at 20 µM the inhibition was 39.8%. The IC50 with RAW264.7 [2] was 20.9 µM. Also, the inhibition entry in the assay on RAW264.7 [3], in the assay with RAW264.7 [4], in the assay on RAW264.7 [5], with RAW264.7 [6], in the assay on RAW264.7 [9] and in the assay on RAW264.7 [10] was “Active” throughout. The inhibition entry in the assay with RAW264.7 [7] and in the assay on RAW264.7 [8] was “inactive” in each case.
In the assay with RAW264.7 [1], `COc1ccc(/C=C/C(=O)Nc2ccccc2COc2cccc3scnc23)cc1OC` had an inhibition at 20 µM of 44.7%.
`O=C(Cc1ccc2c(c1)OCO2)N(Cc1ccccc1)c1ccccc1COc1cccc2scnc12` displayed an inhibition at 20 µM in the assay with RAW264.7 [1] of 54.9%. For the same compound, it took 21.2 µM to reach half-maximal inhibition in the assay with RAW264.7 [2] (IC50).
Regarding `Nc1ccccc1COc1cccc2scnc12`, the inhibition at 20 µM in the assay on RAW264.7 [1] came out at 15.2%.

What is called inhibition is the share of the control response that was lost under treatment. As a reminder, the IC50 is the concentration that gives 50% inhibition. The low end stands for greater potency, the high end for weaker potency.
